According to ChEMBL document CHEMBL4715813, “Allicin-inspired pyridyl disulfides as antimicrobial agents for multidrug-resistant Staphylococcus aureus” (Eur J Med Chem, 2018):
Converted amounts (≈) assume the structure as drawn.

Key:
Assay type in all cases: functional
Enterococcus faecalis = assay: Antibacterial activity against vancomycin-susceptible Enterococcus faecalis ATCC 29212 assessed as zone of inhibition by disc diffusion method
Enterobacter cloacae = assay: Antibacterial activity against Enterobacter cloacae ATCC 23355 assessed as zone of inhibition by disc diffusion method
Acinetobacter baumannii [1] = assay: Antibacterial activity against Acinetobacter baumannii ATCC 19606 assessed as zone of inhibition by disc diffusion method
Staphylococcus aureus [2] = assay: Antibacterial activity against methicillin-susceptible Staphylococcus aureus ATCC 25923 assessed as zone of inhibition by disc diffusion method
Staphylococcus aureus [3] = assay: Antibacterial activity against methicillin-susceptible Staphylococcus aureus ATCC 25923 assessed as bacterial growth inhibition incubated for 20 hrs by broth dilution method
Procedure, shortened: (§1)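 Broth microdilution: 0.5 McFarland suspension from an overnight culture, diluted 1:100 in cation-adjusted Mueller Hinton broth (CAMHB), given serial dilutions of test agent for 20 h at 37 °C. MIC is the lowest concentration with no visible growth.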

Staphylococcus aureus [4] = assay: Antibacterial activity against vancomycin-intermediate Staphylococcus aureus clinical isolate 12 assessed as bacterial growth inhibition after 20 hrs by broth microdilution assay; procedure, shortened: as §1
Staphylococcus aureus [5] = assay: Antibacterial activity against vancomycin-intermediate resistant Staphylococcus aureus Mu50 ATCC 700699 assessed as bacterial growth inhibition incubated for 20 hrs by broth dilution method; procedure, shortened: as §1
Staphylococcus aureus [6] = assay: Antibacterial activity against vancomycin-resistant Staphylococcus aureus clinical isolate 10 assessed as bacterial growth inhibition after 20 hrs by broth microdilution assay; procedure, shortened: as §1
[7] = system: Staphylococcus epidermidis; assay: Antibacterial activity against Staphylococcus epidermidis ATCC 14990 assessed as zone of inhibition by disc diffusion method
Pseudomonas aeruginosa = assay: Antibacterial activity against Pseudomonas aeruginosa ATCC 15422 assessed as zone of inhibition by disc diffusion method
Staphylococcus aureus [8] = assay: Antibacterial activity against vancomycin-resistant Staphylococcus aureus HIP11714 assessed as inhibition of bacterial growth incubated for 20 hrs by broth microdilution method; conditions: HIP11714, 20 h; procedure, shortened: as §1
Staphylococcus aureus [9] = assay: Antibacterial activity against vancomycin-intermediate resistant Staphylococcus aureus Mu50 ATCC 700699 assessed as zone of inhibition by disc diffusion method
Enterococcus faecium = assay: Antibacterial activity against vancomycin-resistant Enterococcus faecium ATCC 700221 assessed as zone of inhibition by disc diffusion method
Staphylococcus aureus [10] = assay: Antibacterial activity against vancomycin-resistant Staphylococcus aureus HIP11714 assessed as zone of inhibition by disc diffusion method
Staphylococcus aureus [11] = assay: Antibacterial activity against linezolid-resistant Staphylococcus aureus assessed as bacterial growth inhibition incubated for 20 hrs by broth dilution method; procedure, shortened: as §1
Staphylococcus aureus [12] = assay: Antibacterial activity against heterogeneous vancomycin-intermediate resistant Staphylococcus aureus Mu3 ATCC 700698 assessed as zone of inhibition by disc diffusion method
Acinetobacter baumannii [13] = assay: Antibacterial activity against multidrug-resistant Acinetobacter baumannii BAA 1605 assessed as zone of inhibition by disc diffusion method
Staphylococcus aureus [14] = assay: Antibacterial activity against hospital acquired methicillin-resistant Staphylococcus aureus ATCC 43300 assessed as zone of inhibition by disc diffusion method
Bacillus anthracis = assay: Antibacterial activity against Bacillus anthracis Sterne 34F2 assessed as zone of inhibition by disc diffusion method
Escherichia coli = assay: Antibacterial activity against beta-lactam resistant Escherichia coli BAA 2326 assessed as zone of inhibition by disc diffusion method
Staphylococcus aureus [15] = assay: Antibacterial activity against heterogeneous vancomycin-intermediate Staphylococcus aureus Mu3 ATCC 700698 assessed as bacterial growth inhibition incubated for 20 hrs by broth dilution method; procedure, shortened: as §1
Staphylococcus aureus [16] = assay: Antibacterial activity against methicillin-resistant Staphylococcus aureus ATCC 43300 assessed as bacterial growth inhibition incubated for 20 hrs by broth dilution method; procedure, shortened: as §1
Klebsiella pneumoniae = assay: Antibacterial activity against multidrug-resistant Klebsiella pneumoniae ATCC 700603 assessed as zone of inhibition by disc diffusion method
Staphylococcus aureus [17] = assay: Antibacterial activity against community acquired methicillin-resistant Staphylococcus aureus BAA 1747 assessed as zone of inhibition by disc diffusion method

Structure (SMILES) | diameter of the inhibition zone (DIZ) (Enterococcus faecalis) [mm] | diameter of the inhibition zone (DIZ) (Enterobacter cloacae) [mm] | diameter of the inhibition zone (DIZ) (Acinetobacter baumannii [1]) [mm] | diameter of the inhibition zone (DIZ) (Staphylococcus aureus [2]) [mm] | diameter of the inhibition zone (DIZ) [7] [mm] | diameter of the inhibition zone (DIZ) (Pseudomonas aeruginosa) [mm] | diameter of the inhibition zone (DIZ) (Staphylococcus aureus [9]) [mm] | diameter of the inhibition zone (DIZ) (Enterococcus faecium) [mm] | diameter of the inhibition zone (DIZ) (Staphylococcus aureus [10]) [mm] | diameter of the inhibition zone (DIZ) (Staphylococcus aureus [12]) [mm] | diameter of the inhibition zone (DIZ) (Acinetobacter baumannii [13]) [mm] | diameter of the inhibition zone (DIZ) (Staphylococcus aureus [14]) [mm] | diameter of the inhibition zone (DIZ) (Bacillus anthracis) [mm] | diameter of the inhibition zone (DIZ) (Escherichia coli) [mm] | diameter of the inhibition zone (DIZ) (Klebsiella pneumoniae) [mm] | diameter of the inhibition zone (DIZ) (Staphylococcus aureus [17]) [mm] | also measured
CCCCCCSSc1ccccn1 | 20 | 8 | 0 | 47 | >50 | 0 | >50 | 13 | 46 | 45 | 0 | 49 | >50 | 0 | 0 | 40 | MIC (Staphylococcus aureus [3]): 25 µM (≈ 5.68 µg/mL); MIC50 (Staphylococcus aureus [4]): 50 µM (≈ 11.4 µg/mL); MIC90 (Staphylococcus aureus [4]): 50 µM (≈ 11.4 µg/mL); MIC (Staphylococcus aureus [5]): 25 µM (≈ 5.68 µg/mL); MIC50 (Staphylococcus aureus [6]): 50 µM (≈ 11.4 µg/mL); MIC90 (Staphylococcus aureus [6]): 50 µM (≈ 11.4 µg/mL); MIC (Staphylococcus aureus [8]): 50 µM (≈ 11.4 µg/mL); MIC (Staphylococcus aureus [11]): 50 µM (≈ 11.4 µg/mL); MIC (Staphylococcus aureus [15]): 50 µM (≈ 11.4 µg/mL); MIC (Staphylococcus aureus [16]): 50 µM (≈ 11.4 µg/mL)
CSSc1ccccn1 | 23 | 10 | 21 | 20 | 21 | 0 | 13 | 0 | 12 | 12 | 15 | 25 | 48 | 12 | 0 | 21 | 
CC(C)SSc1ccccn1 | 0 | 0 | 0 | 0 | 13 | 0 | 0 | 0 | 0 | 0 | 0 | 0 | 0 | 0 | 0 | 0 | 
